Rows were chosen to be rich in hits. Some 3.7% of all compounds tested hit in one or more screens of this group.
KCNK9 inh – human KCNK9 channel inhibition. Q9NPC2. HEK293 KCNK9, FluxOR thallium flux fluorescence; stronger effect = lower value. B-score at 10 µM. 310,000 tested, 1.2% active;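 active = ratio B-score over 3 SD below the library mean, with starting fluorescence within 5 SD of its mean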;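 note: negative B-score means less thallium flux so channel inhibition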
Target sequence (Q9NPC2 whole entry, looked up): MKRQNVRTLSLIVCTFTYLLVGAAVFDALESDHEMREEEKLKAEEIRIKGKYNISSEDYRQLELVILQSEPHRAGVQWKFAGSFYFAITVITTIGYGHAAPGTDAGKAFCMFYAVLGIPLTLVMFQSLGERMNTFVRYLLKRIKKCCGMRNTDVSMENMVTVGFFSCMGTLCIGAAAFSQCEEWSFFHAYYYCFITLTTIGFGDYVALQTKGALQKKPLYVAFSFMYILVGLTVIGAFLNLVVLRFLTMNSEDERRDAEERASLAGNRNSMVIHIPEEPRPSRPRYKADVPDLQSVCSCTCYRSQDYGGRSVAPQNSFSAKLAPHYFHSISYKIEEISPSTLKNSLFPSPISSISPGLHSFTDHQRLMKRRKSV
hERG protect – shields human hERG channel from block by proarrhythmic agents. CHO-hERG, FluxOR thallium flux, dofetilide IC70 present. activation (rescue from dofetilide block), less the hit threshold, % at 10 µM. 310,000 tested, 0.51% active;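 active = activation above the mean of controls blocked by dofetilide plus 5 SD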;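 note: thallium influx through hERG after potassium depolarization seen as dye fluorescence rise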
KCNK3 inh – human KCNK3 channel inhibition, primary screen | O14649 | CHO-KCNK3 thallium flux, FluxOR fluorescence; stronger effect = lower value | B-score at 10 µM | 340,000 tested, 0.84% active | AID 602410;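 active = B-score under library mean minus 4 SD, starting fluorescence ratio at most library mean plus 5 SD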;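 note: more negative B-score means stronger inhibition of thallium flux through KCNK3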
KCNQ1 block – blocks the human KCNQ1 potassium channel; 310,000 tested, 1.3% active; B-score at 10 µM; AID 2642; CHO-K1 KCNQ1, FluxOR thallium flux fluorescence; stronger effect = higher value;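 active = compounds whose thallium flux B-score, printed positive for inhibition, exceeds three library SD while starting fluorescence stays within three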;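 note: channel opened by potassium depolarization with thallium stimulus after 20 min compound exposure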
Kir21 inh – Kir2.1 (mouse) channel inhibition. HEK293-Kir2.1, FluxOR thallium flux fluorescence; stronger effect = lower value. B-score at 10 µM. 310,000 tested, 0.85% active. AID 1672;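 active = fluorescence ratio B-score at or below minus 3 SD of library scores, with starting-brightness B-score within 2 SD, cut at about -4.2 in these data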;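 note: channel flux triggered by added potassium and thallium sulfate stimulus; B-score of peak minus minimum fluorescence over baseline after thallium stimulus; more negative B-score means stronger Kir2.1 block with less thallium influx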
KCNQ1 pot – human KCNQ1 channel potentiation or activation; CHO-K1 KCNQ1, thallium flux FluxOR fluorescence; stronger effect = higher value; P51787; 310,000 tested, 0.35% active; B-score at 10 µM;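 active = fluorescence ratio B-score, a plate-corrected score, at least three library SD, with initial intensity B-score within 5 SD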
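assay system = KCNQ1-transfected CHO-K1 cells | medium = assay buffer with matched DMSO | probe or stimulus = depolarizing K+/Tl+ stimulus, K2SO4 and Tl2SO4 each 12.5 mM in 5x stock | dosing = single dose | incubation = dye 90 min, compound 20 min, room temperature | detection = kinetic FluxOR fluorescence, 10 s baseline plus 110 s post-stimulus | evaluation = ratio B score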
KCNK9 block conf – confirmation of human KCNK9 potassium channel inhibitors; shares compounds with KCNK9 inh; HEK293 KCNK9 cells, FluxOR thallium flux fluorescence; inhibition, % at 10 µM; 4,900 tested, 43% active; AID 492992;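 active = thallium signal inhibited by more than 5 SD of the compound-free buffer control wells, on both duplicate plates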
Kir2-1 spec – mouse Kir2.1 off-target activity of KCNK9 modulators. 4,900 tested, 4% active. AID 492993. inhibition, % at 10 µM. Kir2.1 cells, FluxOR thallium flux fluorescence. shares compounds with KCNK9 inh;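 active = thallium signal drop more than 5 SD beyond the mean of the no-compound control wells, seen in both duplicate plates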;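 note: signal is fluorescence rise after thallium addition divided by baseline fluorescence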
KCNK9 uninduced – second check of KCNK9 modulator effects in non-induced HEK293 cells; AID 492997; FluxOR thallium flux; inhibition, % at 10 µM; 4,900 tested, 40% active; shares compounds with KCNK9 inh;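 active = thallium signal drop beyond 5 SD of the untreated control mean, on both duplicate plates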
Hits are given with their value.

`COc1ccc(S(=O)(=O)N(C)C[C@H]2Oc3ccc(NS(=O)(=O)c4cccs4)cc3C(=O)N([C@H](C)CO)C[C@@H]2C)cc1` gave KCNK3 inh inactive.
CCN(CC)S(=O)(=O)c1ccc(N2CCOCC2)c(NC(=O)C23CC4CC(CC(Cl)(C4)C2)C3)c1 was read as KCNK9 inh inactive, hERG protect inactive, KCNK3 inh inactive, KCNQ1 block inactive, Kir21 inh inactive, KCNQ1 pot inactive, KCNK9 block conf inactive, Kir2-1 spec inactive and KCNK9 uninduced inactive.
Cc1ccc(C(=O)Nc2ccc(Cc3ccncc3)cc2)cc1[N+](=O)[O-] was read as KCNK9 inh inactive, hERG protect inactive, KCNK3 inh inactive, KCNQ1 block inactive, Kir21 inh inactive, KCNQ1 pot inactive, KCNK9 block conf inactive, Kir2-1 spec inactive and KCNK9 uninduced inactive.
`CCN(CC)S(=O)(=O)c1ccc(N2CCOCC2)c(NC(=O)c2ccccc2)c1` gave KCNK9 inh inactive, hERG protect inactive, KCNK3 inh inactive, KCNQ1 block inactive, Kir21 inh inactive and KCNQ1 pot inactive.
Screening CCN1CC=C2C(C#N)=C(N)C(C#N)(C#N)C(CCc3ccccc3)C2C1 (stereo not drawn) returned KCNK3 inh inactive.
Screening Cc1cc(Cl)ccc1C(=O)C1CCCN(C(=O)c2cc(C(C)C)no2)C1 (stereo not drawn) returned KCNK9 inh inactive, hERG protect inactive, KCNK3 inh inactive, KCNQ1 block inactive, Kir21 inh inactive, KCNQ1 pot inactive, KCNK9 block conf inactive, Kir2-1 spec inactive and KCNK9 uninduced inactive.
Cc1cccc(C(=O)NC(=S)Nc2cccc3nc(C)ccc23)c1 was read as KCNK9 inh inactive, hERG protect inactive, KCNK3 inh inactive, KCNQ1 block inactive, Kir21 inh inactive, KCNQ1 pot inactive, KCNK9 block conf inactive, Kir2-1 spec inactive and KCNK9 uninduced inactive.
Screening COc1ccccc1CC(=O)N1CCC(CCC(=O)NC2CC2)CC1 returned KCNK9 inh inactive, hERG protect inactive, KCNK3 inh inactive, KCNQ1 block inactive, Kir21 inh inactive and KCNQ1 pot inactive.
`O=[N+]([O-])c1ccc(/C=C/C2=NN(c3ccccc3)C(c3ccco3)C2)cc1` (stereo not drawn) gave KCNK3 inh inactive.
For COc1ccc(N=c2cc(-c3ccc(O)cc3)oc3ccccc23)cc1 the results were KCNK9 inh inactive, hERG protect inactive, KCNK3 inh inactive, KCNQ1 block inactive, Kir21 inh inactive and KCNQ1 pot inactive.
`Cc1ccccc1OCCn1cc(C(=S)N2CCCC2)c2ccccc21` gave KCNK9 inh -9.6, hERG protect inactive, KCNK3 inh inactive, KCNQ1 block inactive, Kir21 inh inactive, KCNQ1 pot inactive, KCNK9 block conf inactive, Kir2-1 spec inactive and KCNK9 uninduced 30%.
Screening CCCn1nc(C(=O)N2CCc3ccccc32)c2ccccc2c1=O returned KCNK3 inh inactive.
For CCCCCCOc1ccc(/C(C)=N/NC2=NCCN2)cc1[N+](=O)[O-] the results were KCNK9 inh inactive, hERG protect inactive, KCNK3 inh inactive, KCNQ1 block inactive, Kir21 inh inactive and KCNQ1 pot inactive.
For O=c1c2ccccc2nnn1Cc1ccc(F)cc1 the results were KCNK9 inh inactive, hERG protect inactive, KCNK3 inh inactive, KCNQ1 block inactive, Kir21 inh inactive and KCNQ1 pot inactive.
COc1ccc(NC2CCCN(C(=O)CCc3scnc3C)C2)cc1 (stereo not drawn) was read as KCNK9 inh inactive, hERG protect inactive, KCNK3 inh inactive, KCNQ1 block inactive, Kir21 inh inactive and KCNQ1 pot inactive.
Screening Cc1noc(C)c1NC(=O)Nc1cccc2c1O[C@@H](CN(C)Cc1ccc3c(c1)OCO3)[C@@H](C)CN([C@H](C)CO)C2=O returned KCNK3 inh inactive.
`COc1ccc(C(=O)c2cc(OC)c(OC)c(OC)c2)cc1OC` gave KCNK3 inh inactive.
Screening COc1ccc(Br)c(C(=O)OCC(=O)N2CCC(Cc3ccccc3)CC2)c1 returned KCNK3 inh inactive.
`Cc1cc2ccccc2n1CCNC(=O)c1ccccc1` gave KCNK9 inh -9.6, hERG protect inactive, KCNK3 inh inactive, KCNQ1 block inactive, Kir21 inh inactive, KCNQ1 pot inactive, KCNK9 block conf 36%, Kir2-1 spec inactive and KCNK9 uninduced 25%.
Screening CSCCC(NC(=O)c1ccco1)C(=O)N1CC=C(c2ccccc2)CC1 (stereo not drawn) returned KCNK9 inh inactive, hERG protect inactive, KCNK3 inh inactive, KCNQ1 block inactive, Kir21 inh inactive and KCNQ1 pot inactive.
Screening O=C(OCC(=O)N1CCc2ccccc21)c1cccc(S(=O)(=O)N2CCCc3ccccc32)c1 returned KCNK9 inh inactive, hERG protect inactive, KCNK3 inh inactive, KCNQ1 block inactive, Kir21 inh inactive, KCNQ1 pot inactive, KCNK9 block conf inactive, Kir2-1 spec inactive and KCNK9 uninduced inactive.
`COc1ccc(-c2nnn3c2nc(NCc2ccccc2)c2ccccc23)cc1` gave KCNK9 inh inactive, hERG protect inactive, KCNK3 inh inactive, KCNQ1 block inactive, Kir21 inh inactive and KCNQ1 pot inactive.
Screening Cc1ccc(O)c(CNc2ccccn2)c1 returned KCNK9 inh inactive, hERG protect inactive, KCNK3 inh inactive, KCNQ1 block inactive, Kir21 inh inactive and KCNQ1 pot inactive.
Screening Cc1ccc(S(=O)(=O)Nc2ccccc2C(=O)Nc2nc(-c3ccc(F)cc3)cs2)cc1 returned KCNK9 inh -10.1, hERG protect inactive, KCNK3 inh inactive, KCNQ1 block inactive, Kir21 inh inactive, KCNQ1 pot inactive, KCNK9 block conf 63.5%, Kir2-1 spec inactive and KCNK9 uninduced 39.0%.
